Activity calls are given as the source filed them. The rule behind the calls is not given here.
Assays:
[1] = target: T1, Transient receptor potential cation channel subfamily A member 1 (Homo sapiens, UniProt O75762); experiment: Agonist activity at human TRPA1 in WI38 cells assessed as increase in calcium influx by Fluo-4-AM dye based fluorescence assay; format: cell-based
[2] = system: Transient receptor potential cation channel subfamily A member 1 (Homo sapiens), O75762 [F909A]; experiment: Agonist activity at human TRPA1 Phe909Ala mutant expressed in HEK293 cells assessed as Ca2+ influx at 30 uM by fluorescence assay; format: cell-based
Chain of Transient receptor potential cation channel subfamily A member 1 (Homo sapiens), O75762 [F909A] (O75762 whole entry F909A): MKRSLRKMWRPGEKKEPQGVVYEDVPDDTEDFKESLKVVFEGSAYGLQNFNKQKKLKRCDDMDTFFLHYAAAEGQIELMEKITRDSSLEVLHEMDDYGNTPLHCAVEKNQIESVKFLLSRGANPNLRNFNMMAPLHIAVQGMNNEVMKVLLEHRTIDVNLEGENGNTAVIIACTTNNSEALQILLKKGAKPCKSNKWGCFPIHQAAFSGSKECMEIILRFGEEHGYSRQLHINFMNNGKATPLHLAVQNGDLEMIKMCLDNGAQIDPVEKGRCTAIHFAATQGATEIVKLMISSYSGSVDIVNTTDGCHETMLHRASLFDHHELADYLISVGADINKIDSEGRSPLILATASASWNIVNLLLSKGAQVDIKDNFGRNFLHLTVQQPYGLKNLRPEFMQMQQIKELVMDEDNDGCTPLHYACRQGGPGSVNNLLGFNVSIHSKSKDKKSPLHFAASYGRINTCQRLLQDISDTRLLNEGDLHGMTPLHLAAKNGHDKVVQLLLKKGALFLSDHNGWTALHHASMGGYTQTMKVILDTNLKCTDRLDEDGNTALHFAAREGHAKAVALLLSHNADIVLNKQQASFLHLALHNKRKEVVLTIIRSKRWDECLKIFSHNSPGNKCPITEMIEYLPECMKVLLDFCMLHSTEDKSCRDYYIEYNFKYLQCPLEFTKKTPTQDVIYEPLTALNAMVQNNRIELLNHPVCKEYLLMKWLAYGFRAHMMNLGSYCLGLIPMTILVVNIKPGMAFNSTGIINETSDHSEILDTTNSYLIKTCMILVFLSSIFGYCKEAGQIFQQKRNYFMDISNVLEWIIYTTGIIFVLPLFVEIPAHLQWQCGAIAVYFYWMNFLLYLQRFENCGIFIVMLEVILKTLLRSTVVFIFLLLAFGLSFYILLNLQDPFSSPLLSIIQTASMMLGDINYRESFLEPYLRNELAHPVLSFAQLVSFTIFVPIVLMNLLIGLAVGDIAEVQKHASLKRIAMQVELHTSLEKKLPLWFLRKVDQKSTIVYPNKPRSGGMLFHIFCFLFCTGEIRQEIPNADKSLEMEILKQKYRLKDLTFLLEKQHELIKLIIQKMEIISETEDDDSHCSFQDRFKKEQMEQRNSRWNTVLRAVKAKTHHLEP
Summary of the method: (§1)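 HEK293 cells stably expressing hTRPA1 point mutants (C621A, F909A or F944A), single-cell cloned under G418 selection. Cells plated on poly-D-lysine for 48 h, loaded with Fluo-4AM 2 µM for 45 min at room temperature. FlexStation read (ex 485/em 538 nm): 20 s baseline, compound added, calcimycin added at 180 s. Response expressed as % calcimycin from ΔRFU, vehicle-subtracted, and compared with wild-type hTRPA1 cells.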

[3] = target: T1, Transient receptor potential cation channel subfamily A member 1; experiment: Agonist activity at human TRPA1 expressed in HEK293 cells assessed as increase in calcium influx by Fluo-4-AM dye based fluorescence assay; format: cell-based
Summary of the method: (§2)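 Stably transfected hTRPA1- or hTRPM8-HEK293 cells on poly-D-lysine plates for 48 h, loaded with Fluo-4AM (2 µM, 45 min, dark, room temperature), in isotonic HEPES buffer pH 7.4. FlexStation 240 s run: 20 s baseline, compound added, calcimycin added at 180 s. ΔRFU expressed as % calcimycin, DMSO-subtracted. Screening N = 3. Dose-response curves fitted for logEC50 (N = 3 in duplicate or triplicate).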

[4] = target: T2, Transient receptor potential cation channel subfamily M member 8 (Homo sapiens, UniProt Q7Z2W7); experiment: Antagonist activity at human TRPM8 expressed in HEK293 cells assessed as increase in calcium influx at 30 uM incubated for 10 mins prior to WS5 challenge by Fluo-4-AM dye based fluorescence assay relative to WS5; format: cell-based; parameters: scale not given: the % may be the effect or the level left
Summary of the method: (§3)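 hTRPM8-HEK293 cells loaded with Fluo-4AM (2 µM, 45 min). Test compound pre-incubated 10 min before WS5 standard agonist. FlexStation fluorescence at 485/538 nm. ΔRFU given as % of WS5 response after DMSO vehicle subtraction. N = 3. IC50 from dose-response curves.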
Target sequence in this assay (Q7Z2W7 whole entry, looked up): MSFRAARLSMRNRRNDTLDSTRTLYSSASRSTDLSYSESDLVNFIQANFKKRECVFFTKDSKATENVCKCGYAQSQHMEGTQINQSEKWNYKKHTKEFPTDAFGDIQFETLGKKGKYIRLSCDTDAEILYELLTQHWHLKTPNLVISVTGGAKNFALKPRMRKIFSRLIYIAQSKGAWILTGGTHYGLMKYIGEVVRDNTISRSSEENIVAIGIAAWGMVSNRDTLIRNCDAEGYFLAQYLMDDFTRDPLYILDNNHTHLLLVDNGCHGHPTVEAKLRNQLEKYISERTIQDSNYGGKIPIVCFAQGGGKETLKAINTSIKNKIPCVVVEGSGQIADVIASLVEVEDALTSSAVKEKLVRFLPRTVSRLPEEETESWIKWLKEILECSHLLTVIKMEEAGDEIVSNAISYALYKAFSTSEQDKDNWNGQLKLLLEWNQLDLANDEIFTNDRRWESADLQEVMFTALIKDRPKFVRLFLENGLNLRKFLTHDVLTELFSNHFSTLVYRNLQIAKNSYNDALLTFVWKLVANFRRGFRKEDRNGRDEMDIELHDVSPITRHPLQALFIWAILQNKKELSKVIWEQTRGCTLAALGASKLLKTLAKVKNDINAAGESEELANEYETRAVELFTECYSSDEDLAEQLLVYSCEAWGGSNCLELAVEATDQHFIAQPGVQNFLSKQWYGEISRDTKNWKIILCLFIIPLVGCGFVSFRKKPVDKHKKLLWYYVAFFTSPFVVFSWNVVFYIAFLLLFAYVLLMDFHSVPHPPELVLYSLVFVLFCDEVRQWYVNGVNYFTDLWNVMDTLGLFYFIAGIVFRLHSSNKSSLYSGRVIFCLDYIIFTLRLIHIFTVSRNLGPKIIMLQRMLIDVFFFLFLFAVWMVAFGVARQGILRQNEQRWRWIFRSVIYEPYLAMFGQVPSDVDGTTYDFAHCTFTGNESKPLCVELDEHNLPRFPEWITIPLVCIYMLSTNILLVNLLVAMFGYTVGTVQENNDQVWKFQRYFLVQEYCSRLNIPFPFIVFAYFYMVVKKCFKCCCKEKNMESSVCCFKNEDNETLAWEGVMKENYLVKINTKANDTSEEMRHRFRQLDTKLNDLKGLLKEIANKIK

[5] = Dissociation constant, pKa of the compound at pH 7.4; format: physicochemical
[6] = target: T1, Transient receptor potential cation channel subfamily A member 1; experiment: Antagonist activity at human TRPA1 expressed in HEK293 cells assessed as increase in calcium influx at 3 uM incubated for 10 mins prior to CA challenge by Fluo-4-AM dye based fluorescence assay […]; format: cell-based
[7] = target: T2, Transient receptor potential cation channel subfamily M member 8; experiment: Agonist activity at human TRPM8 expressed in HEK293 cells assessed as increase in calcium influx at 3 uM by Fluo-4-AM dye based fluorescence assay relative to calcimycin; format: cell-based; summary of the method: as §2
Target sequence in this assay (Q7Z2W7 whole entry, looked up): as above

[8] = system: Transient receptor potential cation channel subfamily A member 1 (Homo sapiens), O75762 [F944A]; experiment: Agonist activity at human TRPA1 Phe944Ala mutant expressed in HEK293 cells assessed as Ca2+ influx at 30 uM by fluorescence assay; format: cell-based; summary of the method: as §1
Chain of Transient receptor potential cation channel subfamily A member 1 (Homo sapiens), O75762 [F944A] (O75762 whole entry F944A): as the sequence (O75762 whole entry F909A) above, with A909F, F944A counted along it

[9] = target: T1, Transient receptor potential cation channel subfamily A member 1; experiment: Agonist activity at human TRPA1 expressed in HEK293 cells assessed as increase in calcium influx at 30 uM by Fluo-4-AM dye based fluorescence assay relative to calcimycin; format: cell-based; summary of the method: as §2
[10] = system: Transient receptor potential cation channel subfamily A member 1 (Homo sapiens), O75762 [F944A]; experiment: Antagonist activity at human TRPA1 Phe944Ala mutant expressed in HEK293 cells assessed as Ca2+ influx at 100 uM by fluorescence assay; format: cell-based
Summary of the method: (§4)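 hTRPA1 F909A or F944A mutant HEK293 stable clones, loaded with Fluo-4AM (2 µM, 45 min, room temperature). Compound pre-incubated 10 min before the standard agonist was added. FlexStation fluorescence (485/538 nm). ΔRFU normalized to the standard agonist response set at 100 %, after DMSO vehicle subtraction.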

[11] = system: Transient receptor potential cation channel subfamily A member 1 (Homo sapiens), O75762 [F909A]; experiment: Antagonist activity at human TRPA1 Phe909Ala mutant expressed in HEK293 cells assessed as Ca2+ influx at 100 uM by fluorescence assay; format: cell-based; summary of the method: as §4
[12] = target: T1, Transient receptor potential cation channel subfamily A member 1; experiment: Antagonist activity at human TRPA1 expressed in HEK293 cells assessed as inhibition of CA-induced increase in calcium influx incubated for 10 mins prior to CA addition by Fluo-4-AM dye based fluorescence assayy; format: cell-based
[13] = system: Transient receptor potential cation channel subfamily A member 1 (Homo sapiens), O75762 [F944A]; experiment: Agonist activity at human TRPA1 Phe944Ala mutant expressed in HEK293 cells assessed as Ca2+ influx at 10 uM by fluorescence assay; format: cell-based; summary of the method: as §1
[14] = system: Transient receptor potential cation channel subfamily A member 1 (Homo sapiens), O75762 [F909A]; experiment: Agonist activity at human TRPA1 Phe909Ala mutant expressed in HEK293 cells assessed as Ca2+ influx at 10 uM by fluorescence assay; format: cell-based; summary of the method: as §1
[15] = target: T1, Transient receptor potential cation channel subfamily A member 1; experiment: Modulating activity at human TRPA1 expressed in HEK293 cells assessed as desensitization of CA-induced increase in Ca2+ influx at 10 uM measured within 10 mins by Fluo-4-AM dye based fluorescence assay; format: cell-based
Summary of the method: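 hTRPA1-HEK293 cells with Fluo-4AM. Real-time fluorescence recorded for 10 min after compound addition (10 µM), followed by challenge with cinnamaldehyde (30 µM) to assess desensitization of the agonist response.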

[16] = target: T2, Transient receptor potential cation channel subfamily M member 8; experiment: Antagonist activity at human TRPM8 expressed in HEK293 cells assessed as inhibition in WS5-induced increase in calcium influx incubated for 10 mins prior to WS5 challenge by Fluo-4-AM dye based fluorescence assay; format: cell-based; summary of the method: as §3
Target sequence in this assay (Q7Z2W7 whole entry): as the sequence (Q7Z2W7 whole entry, looked up) above

[17] = target: T1, Transient receptor potential cation channel subfamily A member 1; experiment: Irreversible desensitizing activity at human TRPA1 expressed in HEK293 cells assessed as CA-induced increase in Ca2+ influx at >30 uM pretreated with compound followed by drug wash-out and CA challenge by Fluo-4-AM dye based fluorescence assay; format: cell-based
Summary of the method: (§5)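 hTRPA1-HEK293 cells loaded with Fluo-4AM were pre-incubated with compound, then washed and resuspended in fresh assay buffer. The response to cinnamaldehyde (30 µM) was then measured by FlexStation calcium fluorescence.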

[18] = target: T1, Transient receptor potential cation channel subfamily A member 1; experiment: Antagonist activity at human TRPA1 expressed in HEK293 cells assessed as increase in calcium influx at 100 uM incubated for 10 mins prior to CA addition by Fluo-4-AM dye based fluorescence assay relative to CA; format: cell-based; parameters: scale not given: the % may be the effect or the level left
Summary of the method: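 hTRPA1-HEK293 cells loaded with Fluo-4AM (2 µM). Compound pre-incubated 10 min, then cinnamaldehyde standard agonist added. FlexStation read, ex 485/em 538 nm. ΔRFU normalized to the CA response set at 100 % after DMSO vehicle subtraction. N = 3. logIC50 taken from dose-response fits.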

[19] = target: T2, Transient receptor potential cation channel subfamily M member 8; experiment: Agonist activity at human TRPM8 expressed in HEK293 cells assessed as increase in calcium influx at 100 uM by Fluo-4-AM dye based fluorescence assay relative to calcimycin; format: cell-based; summary of the method: as §2
Target sequence in this assay (Q7Z2W7 whole entry, looked up): as above

[20] = target: T1, Transient receptor potential cation channel subfamily A member 1; experiment: Reversible desensitizing activity at human TRPA1 expressed in HEK293 cells assessed as CA-induced increase in Ca2+ influx upto 10 uM pretreated with compound followed by drug wash-out and CA challenge by Fluo-4-AM dye based fluorescence assay; format: cell-based; summary of the method: as §5
[21] = target: T2, Transient receptor potential cation channel subfamily M member 8; experiment: Antagonist activity at human TRPM8 expressed in HEK293 cells assessed as increase in calcium influx at 100 uM incubated for 10 mins prior to WS5 challenge by Fluo-4-AM dye based fluorescence assay relative to WS5; format: cell-based; parameters: scale not given: the % may be the effect or the level left; summary of the method: as §3
Target sequence in this assay (Q7Z2W7 whole entry, looked up): as above

[22] = target: T2, Transient receptor potential cation channel subfamily M member 8; experiment: Agonist activity at human TRPM8 expressed in HEK293 cells assessed as increase in calcium influx at 30 uM by Fluo-4-AM dye based fluorescence assay relative to calcimycin; format: cell-based; summary of the method: as §2
Target sequence in this assay (Q7Z2W7 whole entry, looked up): as above

Cavia porcellus = species: Cavia porcellus; experiment: Agonist activity at TRPA1 in Dunkin-Hartley guinea pig vagus nerve assessed as activation of vagus nerve by measuring depolarization at 100 uM […]
Summary of the method: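 Isolated vagus nerves from male Dunkin-Hartley guinea pigs (300-400 g, eight animals). Compound DMSO stocks diluted 1000× in Krebs-Henseleit buffer. Viability checked with capsaicin (1 µM) at the start and acrolein (300 µM) at the end. Single non-cumulative concentrations applied for 2 min each, with KH wash to baseline between them. DMSO vehicle run alike. Depolarization recorded in mV.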

T1 sequence (O75762 whole entry): as the sequence (O75762 whole entry F909A) above, with A909F counted along it

## Cc1cccc(Nc2ccccc2C(=O)O)c1C [MEFENAMIC ACID]
[1]
  EC50: 61 µM
[2]
  Activity: Active
[3]; read-out: EC50
  EC50: 16 µM

## COC(=O)c1ccccc1NC(=O)CCOc1ccccc1
[4]
  Activity: 12%
[2]
  Activity: Active
[5]
  pKa: 11.9
[6]
  Activity: inactive
[7]
  Activity: inactive
[8]
  Activity: inactive
[9]
  Activity: 45%

## O=C(NCc1ccc(Cl)cc1)[C@@H]1CCCN1S(=O)(=O)c1ccc(F)cc1
[10]
  Activity: inactive
[11]
  Activity: inactive
[12]
  IC50: 10 µM

## O=C(O)c1ccccc1Nc1cccc(C(F)(F)F)c1 [FLUFENAMIC ACID]
[13]
  Activity: inactive
[1]
  EC50: 24 µM
[14]
  Activity: Active
[3]; read-out: EC50
  EC50: 7 to 57 µM
[3]; read-out: pEC50 (converted)
  EC50: 6.92 µM

## O=C(/C=C/c1ccc(Br)cc1)Nc1ccccc1C(=O)O
[15]
  Activity: Active
[5]
  pKa: 3.4
[16]
  IC50: 59 µM
[17]
  Activity: Active
[18]
  Activity: 6%
[3]; read-out: EC50
  EC50: 12 µM
[19]
  Activity: inactive
[12]
  IC50: 9 µM
[20]
  Activity: Active
[21]
  Activity: 35%
[9]
  Activity: 60%
[22]
  Activity: inactive

## O=C(/C=C/c1ccc(Cl)cc1)Nc1ccccc1C(=O)O
[15]
  Activity: Active
[5]
  pKa: 3.4
[17]
  Activity: Active
[18]
  Activity: 7%
[3]; read-out: EC50
  EC50: 10 µM
[19]
  Activity: inactive
[12]
  IC50: 4 µM
[20]
  Activity: Active
[21]
  Activity: 40%
Cavia porcellus
  Activity: Active
[9]
  Activity: 62%
[22]
  Activity: inactive

## CC(C)c1ccc(NC(=O)Cn2cnc3c2c(=O)n(C)c(=O)n3C)cc1
[11]
  Activity: Active
[12]
  IC50: 18 µM

— ChEMBL document CHEMBL4346663, “N-Cinnamoylanthranilates as human TRPA1 modulators: Structure-activity relationships and channel binding sites” (Eur J Med Chem, 2019)
